# Sampled rows, rich in hits. Any-hit rate of the full collection: about 9.5%.
# M1 antagonist = antagonists of rat M1 muscarinic receptor | B-score at 10 µM | CHO-M1 cells, Fluo-4 calcium, ACh EC80 antagonist mode; stronger effect = lower value | hit rate 3.4% among 64,000 | AID 628, 2007;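 active = calcium fluorescence response, raw or row-and-column corrected B-score, differing from the plate sample mean either way at a set confidence level, mostly lower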
# Target sequence (P08482 whole entry, looked up): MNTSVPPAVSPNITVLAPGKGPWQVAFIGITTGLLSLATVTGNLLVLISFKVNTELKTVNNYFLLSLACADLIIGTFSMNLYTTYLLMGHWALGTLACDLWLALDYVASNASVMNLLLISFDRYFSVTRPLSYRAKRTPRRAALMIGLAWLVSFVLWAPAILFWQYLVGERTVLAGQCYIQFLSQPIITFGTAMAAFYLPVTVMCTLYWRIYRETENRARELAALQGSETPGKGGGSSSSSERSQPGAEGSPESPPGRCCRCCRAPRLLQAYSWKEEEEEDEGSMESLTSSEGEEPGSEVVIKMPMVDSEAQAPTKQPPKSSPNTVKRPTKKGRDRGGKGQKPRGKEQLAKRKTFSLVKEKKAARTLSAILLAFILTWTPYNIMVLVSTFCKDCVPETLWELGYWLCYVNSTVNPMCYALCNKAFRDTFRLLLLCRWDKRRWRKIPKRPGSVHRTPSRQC
# M1 agonist = M1 muscarinic receptor agonists, primary screen, CHO-M1 cells, Fluo-4 calcium, agonist mode. hit rate 3% among 64,000. B-score at 10 µM. Fluo-4 calcium fluorescence; stronger effect = higher value;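 active = fluorescence rise, raw or as B-score row- and column-corrected plate score, outside the 99.7% band of its plate's samples, either direction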
# D1 mod = D1 CRE-luciferase signal change, two-sided – cell-based, HEK293 D1, dopamine EC30, D1 allosteric modulator project, primary screen; D(1A) dopamine receptor (Homo sapiens), P21728; dopamine EC30 potentiation; actives deviate in either direction; B-score at 10 µM; hit rate 5.9% among 58,000; AID 641, 2007;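 active = luminescence count or its row- and column-corrected plate score outside the 99.7% band of the plate's sample wells, on either side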
# mHtt clearance = clearance of mutant huntingtin inclusions, primary screen, imaging, HeLa Exon1htt(103Q)mCFP, confocal imaging. aggregate imaging; zero = plate's median compound well. inhibition, % at 1.5 µM. hit rate 0.42% among 47,000. AID 853, 2007;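 active = inhibition of aggregate fluorescence above about 70%, also judged a hit by eye on the cell image, limit read from the data, passing the limit was not always enough; inconclusive = no rule stated for this call; inactive = not judged a hit on image review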;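 also: cells exposed to compound for three days before fixation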
# HEK293 NFkB inh = inhibitors of PMA/ionomycin-induced NF-kB reporter, primary screen, antigen receptor NF-kB inhibitor project, cell-based, HEK-293 luciferase reporter, luminescence; HEK-293 NF-kB luciferase reporter; inhibition, % at 3 µM; hit rate 0.21% among 62,000;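 active = inhibition above the mean of all tested compounds plus 3 SD, cut at about 40% in these data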;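 also: 0% = stimulated DMSO wells and 100% = 10 µM reference inhibitor 5653914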
#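 System – HEK-293 cells with stable firefly luciferase reporter driven by four HIV NF-kB elements · Doses – one dose, 3 µM · Schedule – 1 h compound pre-incubation, 16 h PMA/ionomycin at 37 °C · Technique – luminescence from luciferase substrate reagent · Measure – percent inhibition normalized per plate to DMSO and reference-inhibitor controls · Replicates – tested once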
# Jurkat viability = cytotoxicity toward Jurkat T cells, primary screen, cytotoxicity control, cell-based, Jurkat E6.1, 60K MLSMR library. inhibition, % at 4 µM. Jurkat E6.1 viability, ATP luminescence, 48 h. hit rate 1.2% among 56,000;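 active = inhibition above the mean inhibition of all tested compounds plus 3 SD, cut at about 28% in these data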
# M1 agonist conf = rat M1 muscarinic receptor agonists, confirmation, CHO-M1 cells, Fluo-4 calcium, duplicate retest; Fluo-4 calcium fluorescence, agonist mode; actives lie on both sides; shares compounds with M1 agonist; hit rate 19% among 1,700; fluorescence change (max-min) at 10 µM;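 active = fluorescence change differs from the solvent-only DMSO control mean at a set confidence level in both duplicate runs; inconclusive = differs from solvent-only control mean in just one of two runs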;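 also: an EC20 dose of acetylcholine follows compound addition during the same imaging run; raw fluorescence intensity difference in instrument units with no normalization to controls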
# M4 agonist ctr = agonist activity at rat M4 receptor, confirmation, counter-screen for M1 allosteric modulator project, cell-based, agonist mode | fluorescence change (max-min) at 10 µM | AID 1741, 2009 | shares compounds with M1 agonist | CHO M4/Gqi5 cells, Fluo-4 calcium fluorescence; actives lie on both sides | hit rate 9% among 1,700;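 active = fluorescence change differing from the plate's solvent-only control wells at 99.7% confidence in both duplicates, whether higher or lower; inconclusive = differs from solvent controls in only one of two duplicates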
# Starred values were filed as active, the others as inactive; ? = inconclusive; · = no result shown.
SMILES,M1 antagonist,M1 agonist,D1 mod,mHtt clearance,HEK293 NFkB inh,Jurkat viability,M1 agonist conf,M4 agonist ctr
COC(=O)c1ccc(NC(=O)Nc2ccc(F)cc2)cc1,-3.41*,15.3*,-3.71*,·,-7.5,3.1,32.6,52.4
COc1cc(/C=c2\s/c(=C(/C#N)C(=O)N3CCCC3)n(-c3ccccc3)c2=O)ccc1O,-0.43,48*,·,62.7,16.4,-1.2,39.6,43.1
COCCN(C(=O)C(C)C)c1nnc(-c2ccc(C)cc2)s1,·,·,·,42.1,·,·,·,·
CN(C)c1ccc(/C=C/C(O)=C2/C(=O)N(C)C3(C)CC2c2ccccc2O3)cc1 (centres undefined),0.172,28.4*,-0.51,-93.7,17.2,11.7,232*,229*
COc1cccc(C(=O)N2CCN(C3CCC(c4ccccc4)CC3)CC2)c1OC (centres undefined),-3.14*,18.2*,-1.69,-40.2,17.4,1.0,?,-39.9
CC(C)C(=O)Nc1ccc(NC(=O)c2cccc(F)c2)cn1,0.7,-1.48,-1.05,-4.2,-4.2,2.8,·,·
CCn1c(COc2cccc(OC)c2)nnc1SCC(=O)Nc1cccc(OC)c1,-0.912,3.03*,-0.485,·,8.5,0.1,-21.5,-32.6
Cc1ccc2c(c1)nnn2C1CCN(S(=O)(=O)c2cccc(S(=O)(=O)N(C)C)c2)CC1,-1.31,4.91*,-1.39,·,8.1,6.3,?,-62.9
COC(=O)c1ccccc1NC(=O)C1CC=CCC1C(=O)O (centres undefined),0.647,-0.146,0.605,·,5.1,-1.1,·,·
COc1cc(C(=O)Nc2ccc(OCC(=O)O)cc2)cc(OC)c1OC,·,·,-0.723,·,14.2,-1.6,·,·
Cc1c(Nc2nc3ccccc3nc2N2CCN(c3ccccc3)CC2)c(=O)n(-c2ccccc2)n1C,-0.607,3.57*,-0.432,-18.4,4.8,-4.3,-7.75,-10.8
CCOC(=O)CSc1nnc(CNC(=O)c2ccc(S(=O)(=O)N3CCCCC3)cc2)n1C,0.417,-0.476,-0.112,33.3,5.5,-3.8,·,·
CCOc1ccccc1NC(=O)CN(c1cc(C)cc(C)c1)S(=O)(=O)c1c(C)noc1C,-0.838,20.3*,-0.518,·,6.8,-5.5,-1.05,-19.2
Cc1cc2n(n1)C(c1ccc(N(C)C)cc1)Nc1ccccc1-2 (centres undefined),0.0999,-0.00768,1.05,·,-12.4,-0.4,·,·
COCCn1c(-c2ccc(Cl)cc2)cnc1SCC(=O)NCc1cccs1,-0.0389,0.764,-0.356,55.6,9.9,8.4,·,·
Cc1cc2n(c(=O)c1C#N)CCCN2c1ccccc1,·,·,·,-64.3,·,·,·,·
COc1ccc(OC)c(NC(=O)C2C3CC4OC(=O)C2C4C3)c1 (centres undefined),0.0831,0.0843,-0.695,·,1.4,-2.4,·,·
CCN(C(=O)COc1cc(=O)n(CC)c2ccccc12)c1cc(Cl)ccc1OC,-0.23,7.85*,-0.394,-21.0,1.0,-8.9,?,-43.8
O=C(CCCCCn1c(=O)[nH]c2ccsc2c1=O)N1CCN(C2CCCCC2)CC1,0.0119,1.5,-0.201,·,13.3,5.0,·,·
CCOC(=O)N1CCN(C(=O)CSc2nnc(-c3ccc(C(C)(C)C)cc3)o2)CC1,-0.852,6.9*,-0.308,·,2.5,-0.1,-14.8,-29
Cc1ccc(CC2CC(=O)N(c3ccc(Cl)cn3)C2=O)cc1 (centres undefined),0.523,-0.808,-0.534,-18.6,8.3,0.4,·,·
O=c1[nH]c(-c2ccccc2O)nc2c1CCCC2,-0.419,-1.03,-0.344,·,18.2,3.4,·,·
CC(C)CCNC(=O)C1CCN(c2nnc(-n3cccc3)s2)CC1,·,·,·,-20.8,·,·,·,·
CCOc1ccc(C2C=C(c3ccc(F)cc3)Nc3ncnn32)cc1 (centres undefined),-0.599,25.2*,-0.656,·,3.6,4.2,146*,94.2
c1ccc(N2CCN(c3nc4ccccc4n4nnnc34)CC2)cc1,0.109,17*,0.655,·,7.9,6.6,?,?

# Bioassay records: PubChem BioAssay, several laboratories
